Assay results taken from ChEMBL document CHEMBL3352372, “Design, synthesis and 3D-QSAR studies of new diphenylamine containing 1,2,4-triazoles as potential antitubercular agents” (Eur J Med Chem, 2014).
In brackets after ≈: the same amount, converted by molar mass.

How the values were obtained:
Escherichia coli = experiment: Antibacterial activity Escherichia coli ATCC-25922 assessed as growth inhibition after 24 hrs by twofold serial dilution technique; assay type: functional; conditions: ATCC-25922, 24 h
Outline: (§1)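 Tube twofold serial dilution of compounds dissolved in DMSO, under aseptic conditions. Solvent, growth (negative) and drug (ampicillin) controls were run alongside. Tubes were incubated 24 h at 37 °C. MIC was taken as the lowest concentration giving apparent complete inhibition of growth. Strains were first screened by cup plate method.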

Pseudomonas aeruginosa = experiment: Antibacterial activity Pseudomonas aeruginosa ATCC-27853 assessed as growth inhibition after 24 hrs by twofold serial dilution technique; assay type: functional; conditions: ATCC-27853, 24 h; outline: as §1
[1] = system: Mycobacterium tuberculosis; experiment: Antitubercular activity Mycobacterium tuberculosis H37Rv assessed as growth inhibition after 5 days by MABA method; assay type: functional; conditions: for MIC: Mycobacterium tuberculosis, H37Rv, 120 h
Outline: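 Log-phase H37Rv was diluted to a final OD550 of 0.05 in Middlebrook 7H9 broth, and compounds in DMSO were added in 96-well plates. After a further 24 h at 37 °C/5% CO2, fluorescence was read (ex 544 nm, em 590 nm). Inhibition was scored against the untreated control, with >90% inhibition counted as active in the initial screen.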

Staphylococcus aureus = experiment: Antibacterial activity Staphylococcus aureus ATCC-25923 assessed as growth inhibition after 24 hrs by twofold serial dilution technique; assay type: functional; conditions: ATCC-25923, 24 h; outline: as §1
Bacillus spizizenii = experiment: Antibacterial activity Bacillus Bacillus subtilis ATCC 6633 assessed as growth inhibition after 24 hrs by twofold serial dilution technique; assay type: functional; conditions: ATCC 6633, 24 h; outline: as §1
[2] = system: Mycobacterium tuberculosis; experiment: Antitubercular activity Mycobacterium tuberculosis H37Rv assessed as growth inhibition after 30 days by agar microdilution method; assay type: functional
Outline: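 M. tuberculosis H37Rv (ATCC 27294) grown on L-J medium, harvested in 0.85% saline with 0.05% Tween-80. Compounds, from a DMSO stock, were added as twofold dilutions to Middlebrook 7H10 agar with OADC in tubes. After 30 days of incubation, tubes were compared with untreated H37Rv control tubes. The lowest concentration giving complete inhibition of colonies was reported.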

[3] = Cytotoxicity against african green monkey Vero cells after 72 hrs by MTT assay; assay type: cell-based; conditions: chlorocebus sabaeus
Outline: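 After media removal and a PBS wash, dilutions were added with DMSO control, then incubated 72 h at 37 °C, 5% CO2. Cells were washed, given MTT for 3 h in the dark, and solubilized in DMSO 1–2 h. CC50 was extrapolated from plotted % inhibition (100 − % viability) against concentration.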

[4] = Cytotoxicity against human HepG2 cells after 72 hrs by MTT assay; assay type: cell-based

Compound	MIC (Escherichia coli) [µM]	MIC (Pseudomonas aeruginosa) [µM]	-logMIC [1]	MIC [1] [µM]	MIC (Staphylococcus aureus) [µM]	MIC (Bacillus spizizenii) [µM]	MIC [2] [µM]	CC50 at 72 h [3] [µM]	CC50 at 72 h [4] [µM]
O=c1c2ccccc2nc2n(/N=C/c3ccncc3)c(Cc3ccccc3Nc3c(Cl)cccc3Cl)nn12	25 (≈ 13.5 µg/mL)	100 (≈ 54 µg/mL)	4.602	25 (≈ 13.5 µg/mL)	100 (≈ 54 µg/mL)	100 (≈ 54 µg/mL)	–	–	–
S=c1n(CN2CCOCC2)nc(Cc2ccccc2Nc2c(Cl)cccc2Cl)n1/N=C/c1ccccc1	12.5 (≈ 6.92 µg/mL)	12.5 (≈ 6.92 µg/mL)	6.699	0.2 (≈ 0.111 µg/mL)	6.25 (≈ 3.46 µg/mL)	6.25 (≈ 3.46 µg/mL)	0.2 (≈ 0.111 µg/mL)	> 300	> 300
S=c1n(CN2CCOCC2)nc(Cc2ccccc2Nc2c(Cl)cccc2Cl)n1/N=C/c1ccncc1	25 (≈ 13.9 µg/mL)	25 (≈ 13.9 µg/mL)	4.903	12.5 (≈ 6.93 µg/mL)	12.5 (≈ 6.93 µg/mL)	12.5 (≈ 6.93 µg/mL)	12.5 (≈ 6.93 µg/mL)	–	–
S=c1n(CN2CCOCC2)nc(Cc2ccccc2Nc2c(Cl)cccc2Cl)n1/N=C/c1cccs1	6.25 (≈ 3.5 µg/mL)	12.5 (≈ 6.99 µg/mL)	5.796	1.6 (≈ 0.895 µg/mL)	6.25 (≈ 3.5 µg/mL)	12.5 (≈ 6.99 µg/mL)	3.12 (≈ 1.75 µg/mL)	> 300	250
O=C1CSC(c2ccccc2)N1n1c(Cc2ccccc2Nc2c(Cl)cccc2Cl)n[nH]c1=S (centres undefined)	12.5 (≈ 6.61 µg/mL)	12.5 (≈ 6.61 µg/mL)	4.301	50 (≈ 26.4 µg/mL)	12.5 (≈ 6.61 µg/mL)	12.5 (≈ 6.61 µg/mL)	–	–	–
COc1ccc(/C=N/n2c(Cc3ccccc3Nc3c(Cl)cccc3Cl)nn(CN3CCOCC3)c2=S)cc1OC	6.25 (≈ 3.83 µg/mL)	12.5 (≈ 7.67 µg/mL)	5.204	6.25 (≈ 3.83 µg/mL)	12.5 (≈ 7.67 µg/mL)	12.5 (≈ 7.67 µg/mL)	6.25 (≈ 3.83 µg/mL)	> 300	282
CC1(C)S[C@@H]2[C@H](NC(=O)[C@H](N)c3ccccc3)C(=O)N2[C@H]1C(=O)O [AMPICILLIN]	< 6.25	< 6.25	–	–	6.25 (≈ 2.18 µg/mL)	6.25 (≈ 2.18 µg/mL)	–	–	–
COc1ccc(/C=N/n2c(Cc3ccccc3Nc3c(Cl)cccc3Cl)nn(CN3CCCCC3)c2=S)cc1OC	25 (≈ 15.3 µg/mL)	25 (≈ 15.3 µg/mL)	4.903	12.5 (≈ 7.64 µg/mL)	12.5 (≈ 7.64 µg/mL)	25 (≈ 15.3 µg/mL)	6.25 (≈ 3.82 µg/mL)	–	–
O=c1c2ccccc2nc2n(/N=C/c3ccccc3)c(Cc3ccccc3Nc3c(Cl)cccc3Cl)nn12	12.5 (≈ 6.74 µg/mL)	12.5 (≈ 6.74 µg/mL)	4.903	12.5 (≈ 6.74 µg/mL)	12.5 (≈ 6.74 µg/mL)	12.5 (≈ 6.74 µg/mL)	12.5 (≈ 6.74 µg/mL)	–	–
COc1ccc(/C=N/n2c(Cc3ccccc3Nc3c(Cl)cccc3Cl)nn(CN3CCOCC3)c2=S)cc1	6.25 (≈ 3.65 µg/mL)	12.5 (≈ 7.29 µg/mL)	5.204	6.25 (≈ 3.65 µg/mL)	6.25 (≈ 3.65 µg/mL)	12.5 (≈ 7.29 µg/mL)	6.25 (≈ 3.65 µg/mL)	> 300	> 300
S=c1n(CN2CCCCC2)nc(Cc2ccccc2Nc2c(Cl)cccc2Cl)n1/N=C/c1ccncc1	25 (≈ 13.8 µg/mL)	25 (≈ 13.8 µg/mL)	4.903	12.5 (≈ 6.91 µg/mL)	12.5 (≈ 6.91 µg/mL)	25 (≈ 13.8 µg/mL)	12.5 (≈ 6.91 µg/mL)	–	–
O=c1c2ccccc2nc2n(/N=C/c3cccs3)c(Cc3ccccc3Nc3c(Cl)cccc3Cl)nn12	12.5 (≈ 6.82 µg/mL)	12.5 (≈ 6.82 µg/mL)	4.903	12.5 (≈ 6.82 µg/mL)	12.5 (≈ 6.82 µg/mL)	12.5 (≈ 6.82 µg/mL)	12.5 (≈ 6.82 µg/mL)	–	–
S=c1n(CN2CCCCC2)nc(Cc2ccccc2Nc2c(Cl)cccc2Cl)n1/N=C/c1cccs1	12.5 (≈ 6.97 µg/mL)	12.5 (≈ 6.97 µg/mL)	4.903	12.5 (≈ 6.97 µg/mL)	12.5 (≈ 6.97 µg/mL)	12.5 (≈ 6.97 µg/mL)	12.5 (≈ 6.97 µg/mL)	–	–
NNC(=O)c1ccncc1 [ISONIAZID]	–	–	–	< 0.2	–	–	< 0.2	–	–
O=C1CSC(c2cccs2)N1n1c(Cc2ccccc2Nc2c(Cl)cccc2Cl)n[nH]c1=S (centres undefined)	12.5 (≈ 6.68 µg/mL)	12.5 (≈ 6.68 µg/mL)	4.602	25 (≈ 13.4 µg/mL)	12.5 (≈ 6.68 µg/mL)	12.5 (≈ 6.68 µg/mL)	–	–	–
COc1ccc(/C=N/n2c(Cc3ccccc3Nc3c(Cl)cccc3Cl)nn3c(=O)c4ccccc4nc23)cc1	100 (≈ 56.9 µg/mL)	100 (≈ 56.9 µg/mL)	4.602	25 (≈ 14.2 µg/mL)	100 (≈ 56.9 µg/mL)	25 (≈ 14.2 µg/mL)	–	–	–
COc1ccc(/C=N/n2c(Cc3ccccc3Nc3c(Cl)cccc3Cl)nn3c(=O)c4ccccc4nc23)cc1OC	25 (≈ 15 µg/mL)	50 (≈ 30 µg/mL)	4.602	25 (≈ 15 µg/mL)	12.5 (≈ 7.49 µg/mL)	25 (≈ 15 µg/mL)	–	–	–
COc1ccc(C2SCC(=O)N2n2c(Cc3ccccc3Nc3c(Cl)cccc3Cl)n[nH]c2=S)cc1OC (centres undefined)	100 (≈ 58.9 µg/mL)	100 (≈ 58.9 µg/mL)	4.301	50 (≈ 29.4 µg/mL)	100 (≈ 58.9 µg/mL)	100 (≈ 58.9 µg/mL)	–	–	–
O=C1CSC(c2ccncc2)N1n1c(Cc2ccccc2Nc2c(Cl)cccc2Cl)n[nH]c1=S (centres undefined)	50 (≈ 26.5 µg/mL)	50 (≈ 26.5 µg/mL)	4.903	12.5 (≈ 6.62 µg/mL)	25 (≈ 13.2 µg/mL)	12.5 (≈ 6.62 µg/mL)	6.25 (≈ 3.31 µg/mL)	–	–
O=C1CSC(c2ccco2)N1n1c(Cc2ccccc2Nc2c(Cl)cccc2Cl)n[nH]c1=S (centres undefined)	12.5 (≈ 6.48 µg/mL)	12.5 (≈ 6.48 µg/mL)	4.602	25 (≈ 13 µg/mL)	12.5 (≈ 6.48 µg/mL)	12.5 (≈ 6.48 µg/mL)	–	–	–
S=c1n(CN2CCCCC2)nc(Cc2ccccc2Nc2c(Cl)cccc2Cl)n1/N=C/c1ccco1	12.5 (≈ 6.77 µg/mL)	25 (≈ 13.5 µg/mL)	5.204	6.25 (≈ 3.38 µg/mL)	25 (≈ 13.5 µg/mL)	25 (≈ 13.5 µg/mL)	6.25 (≈ 3.38 µg/mL)	> 300	262
COc1ccc(/C=N/n2c(Cc3ccccc3Nc3c(Cl)cccc3Cl)nn(CN3CCCCC3)c2=S)cc1	6.25 (≈ 3.63 µg/mL)	12.5 (≈ 7.27 µg/mL)	4.903	12.5 (≈ 7.27 µg/mL)	12.5 (≈ 7.27 µg/mL)	12.5 (≈ 7.27 µg/mL)	12.5 (≈ 7.27 µg/mL)	–	–
S=c1n(CN2CCOCC2)nc(Cc2ccccc2Nc2c(Cl)cccc2Cl)n1/N=C/c1ccco1	12.5 (≈ 6.79 µg/mL)	25 (≈ 13.6 µg/mL)	5.505	3.12 (≈ 1.7 µg/mL)	12.5 (≈ 6.79 µg/mL)	12.5 (≈ 6.79 µg/mL)	3.12 (≈ 1.7 µg/mL)	> 300	> 300
COc1ccc(C2SCC(=O)N2n2c(Cc3ccccc3Nc3c(Cl)cccc3Cl)n[nH]c2=S)cc1 (centres undefined)	100 (≈ 55.9 µg/mL)	100 (≈ 55.9 µg/mL)	4.301	50 (≈ 27.9 µg/mL)	12.5 (≈ 6.98 µg/mL)	100 (≈ 55.9 µg/mL)	–	–	–
O=c1c2ccccc2nc2n(/N=C/c3ccco3)c(Cc3ccccc3Nc3c(Cl)cccc3Cl)nn12	12.5 (≈ 6.62 µg/mL)	12.5 (≈ 6.62 µg/mL)	4.602	25 (≈ 13.2 µg/mL)	12.5 (≈ 6.62 µg/mL)	12.5 (≈ 6.62 µg/mL)	–	–	–
S=c1n(CN2CCCCC2)nc(Cc2ccccc2Nc2c(Cl)cccc2Cl)n1/N=C/c1ccccc1	12.5 (≈ 6.89 µg/mL)	25 (≈ 13.8 µg/mL)	5.204	6.25 (≈ 3.45 µg/mL)	12.5 (≈ 6.89 µg/mL)	25 (≈ 13.8 µg/mL)	6.25 (≈ 3.45 µg/mL)	> 300	> 300
